Results as given in ChEMBL document CHEMBL1142115, “Furanocembranoids from the stem bark of Croton oblongifolius” (J Nat Prod, 2007).
Converted amounts (≈) assume the structure as drawn.

Tested on: not listed separately
Experiment: Cytotoxicity against human CHAGO cells by MTT assay
Type: cell-based
Conditions: not given
Method in brief: (§1)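 In vitro cytotoxicity by MTT colorimetric read-out on human tumor cultures: BT474 (breast carcinoma), CHAGO (lung carcinoma), Hep-G2 (hepatocarcinoma), KATO-3 (gastric carcinoma) and SW-620 (colon carcinoma). Each pure isolate was tested on all five lines.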

Row | SMILES | IC50 [µg/mL]
1 | CC(C)[C@H]1/C=C/[C@@](C)(O)CC[C@@H]2O[C@@]2(C)Cc2cc(co2)CC1 [FURANOCEMBRANOID 2] | > 10
2 | CC(C)[C@H]1/C=C/[C@@](C)(O)CC[C@@H](O)[C@@](C)(O)Cc2cc(co2)CC1 [FURANOCEMBRANOID 3] | 7.1 (≈ 21.1 µM)
3 | C/C1=C\CC[C@](C)(O)/C=C/[C@H](C(C)C)CCc2coc(c2)C1 [FURANOCEMBRANOID 1] | 7 (≈ 23.1 µM)
4 | CC(C)[C@H]1/C=C/[C@@](C)(O)CC[C@@H](O)[C@@](C)(O)C[C@H]2C=C(CC1)C(=O)O2 [FURANOCEMBRANOID 4] | 9.3 (≈ 26.4 µM)

Tested on: HepG2
Experiment: Cytotoxicity against human HepG2 cells by MTT assay
Type: cell-based
Conditions: not given
Method in brief: as §1

Row | SMILES | IC50 [µg/mL]
5 | CC(C)[C@H]1/C=C/[C@@](C)(O)CC[C@@H]2O[C@@]2(C)Cc2cc(co2)CC1 [FURANOCEMBRANOID 2] | > 10
6 | CC(C)[C@H]1/C=C/[C@@](C)(O)CC[C@@H](O)[C@@](C)(O)Cc2cc(co2)CC1 [FURANOCEMBRANOID 3] | 5.7 (≈ 16.9 µM)
7 | C/C1=C\CC[C@](C)(O)/C=C/[C@H](C(C)C)CCc2coc(c2)C1 [FURANOCEMBRANOID 1] | 5.6 (≈ 18.5 µM)
8 | CC(C)[C@H]1/C=C/[C@@](C)(O)CC[C@@H](O)[C@@](C)(O)C[C@H]2C=C(CC1)C(=O)O2 [FURANOCEMBRANOID 4] | 6.1 (≈ 17.3 µM)

Tested on: SW-620
Experiment: Cytotoxicity against human SW620 cells by MTT assay
Type: cell-based
Conditions: not given
Method in brief: as §1

Row | SMILES | IC50 [µg/mL]
9 | CC(C)[C@H]1/C=C/[C@@](C)(O)CC[C@@H]2O[C@@]2(C)Cc2cc(co2)CC1 [FURANOCEMBRANOID 2] | 9.9 (≈ 31.1 µM)
10 | CC(C)[C@H]1/C=C/[C@@](C)(O)CC[C@@H](O)[C@@](C)(O)Cc2cc(co2)CC1 [FURANOCEMBRANOID 3] | 5.6 (≈ 16.6 µM)
11 | C/C1=C\CC[C@](C)(O)/C=C/[C@H](C(C)C)CCc2coc(c2)C1 [FURANOCEMBRANOID 1] | 6.3 (≈ 20.8 µM)
12 | CC(C)[C@H]1/C=C/[C@@](C)(O)CC[C@@H](O)[C@@](C)(O)C[C@H]2C=C(CC1)C(=O)O2 [FURANOCEMBRANOID 4] | 6 (≈ 17 µM)

Tested on: not listed separately
Experiment: Cytotoxicity against human KATO3 cells by MTT assay
Type: cell-based
Conditions: not given
Method in brief: as §1

Row | SMILES | IC50 [µg/mL]
13 | CC(C)[C@H]1/C=C/[C@@](C)(O)CC[C@@H]2O[C@@]2(C)Cc2cc(co2)CC1 [FURANOCEMBRANOID 2] | 6.8 (≈ 21.4 µM)
14 | CC(C)[C@H]1/C=C/[C@@](C)(O)CC[C@@H](O)[C@@](C)(O)Cc2cc(co2)CC1 [FURANOCEMBRANOID 3] | 8.2 (≈ 24.4 µM)
15 | C/C1=C\CC[C@](C)(O)/C=C/[C@H](C(C)C)CCc2coc(c2)C1 [FURANOCEMBRANOID 1] | 5.9 (≈ 19.5 µM)
16 | CC(C)[C@H]1/C=C/[C@@](C)(O)CC[C@@H](O)[C@@](C)(O)C[C@H]2C=C(CC1)C(=O)O2 [FURANOCEMBRANOID 4] | 8.1 (≈ 23 µM)

Tested on: not listed separately
Experiment: Cytotoxicity against human BT474 cells by MTT assay
Type: cell-based
Conditions: BT-474
Method in brief: as §1

Row | SMILES | IC50 [µg/mL]
17 | CC(C)[C@H]1/C=C/[C@@](C)(O)CC[C@@H]2O[C@@]2(C)Cc2cc(co2)CC1 [FURANOCEMBRANOID 2] | 9.5 (≈ 29.8 µM)
18 | CC(C)[C@H]1/C=C/[C@@](C)(O)CC[C@@H](O)[C@@](C)(O)Cc2cc(co2)CC1 [FURANOCEMBRANOID 3] | 9.6 (≈ 28.5 µM)
19 | C/C1=C\CC[C@](C)(O)/C=C/[C@H](C(C)C)CCc2coc(c2)C1 [FURANOCEMBRANOID 1] | 7.8 (≈ 25.8 µM)
20 | CC(C)[C@H]1/C=C/[C@@](C)(O)CC[C@@H](O)[C@@](C)(O)C[C@H]2C=C(CC1)C(=O)O2 [FURANOCEMBRANOID 4] | 9.6 (≈ 27.2 µM)
